# Measured values from ChEMBL document CHEMBL4689842, “EUbOPEN Chemogenomics Library wave 1” (2021).
# Test system: HEK-293T
# Assay: Multiplex assay against HEK293T;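 on Population Tubulin-Different-Phenotype (%): share of the cells with healthy nuclei that show this phenotype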
# Format: toxicity, cell-based
# Conditions: human
# Procedure, shortened: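 On a CQ1 microscope at 37°C and 5% CO2, live cells were imaged after compound addition. They had been stained at seeding with Hoechst33342, BioTracker Green Microtubule Cytoskeleton Dye, MitoTracker Red and Annexin V Alexa Fluor 680. CellPathfinder machine-learning gating assigned cells to Hoechst high-intensity objects or normal cells, normal cells to healthy, pyknosed or fragmented nuclei, and pyknosed cells to mitotic or apoptotic. Tubulin, mitochondrial-mass and membrane-permeability phenotypes are per cents of healthy-nucleus cells.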
# [1] = 12 h, 1 µM, compound concentration 1 uM, replicate 1
# [2] = 12 h, 1 µM, compound concentration 1 uM, replicate 2
# [3] = 12 h, 10 µM, compound concentration 10 uM, replicate 1
# [4] = 12 h, 10 µM, compound concentration 10 uM, replicate 2
# [5] = 24 h, 1 µM, compound concentration 1 uM, replicate 1
# [6] = 24 h, 1 µM, compound concentration 1 uM, replicate 2
# [7] = 24 h, 10 µM, compound concentration 10 uM, replicate 1
# [8] = 24 h, 10 µM, compound concentration 10 uM, replicate 2
# [9] = 48 h, 1 µM, compound concentration 1 uM, replicate 1
# [10] = 48 h, 1 µM, compound concentration 1 uM, replicate 2
# [11] = 48 h, 10 µM, compound concentration 10 uM, replicate 1
# [12] = 48 h, 10 µM, compound concentration 10 uM, replicate 2
smiles,measurement,setting,value
Oc1cccc(-c2nc(N3CCOCC3)c3oc4ncccc4c3n2)c1 [PI-103],Population Apoptotic (%),[1],58%
same,Population Fragmented Nuclei (%),[1],6%
same,Population Healthy Nuclei (%),[1],16%
same,Population Hoechst High Intensity Objects (%),[1],21%
same,Population Membrane Permeable-Phenotype (%),[1],2%
same,Population Mitochondria Different-Phenotype (%),[1],85%
same,Population Mitotic Cells (%),[1],41%
same,Population Normal (%),[1],78%
same,Population Pyknosed Nuclei (%),[1],77%
same,Population Tubulin-Different-Phenotype (%),[1],82%
same,Total Cell Count,[1],269
same,Population Apoptotic (%),[2],51%
same,Population Fragmented Nuclei (%),[2],10%
same,Population Healthy Nuclei (%),[2],13%
same,Population Hoechst High Intensity Objects (%),[2],14%
same,Population Membrane Permeable-Phenotype (%),[2],10%
same,Population Mitochondria Different-Phenotype (%),[2],68%
same,Population Mitotic Cells (%),[2],48%
same,Population Normal (%),[2],85%
same,Population Pyknosed Nuclei (%),[2],76%
same,Population Tubulin-Different-Phenotype (%),[2],63%
same,Total Cell Count,[2],161
same,Population Apoptotic (%),[3],72%
same,Population Fragmented Nuclei (%),[3],14%
same,Population Healthy Nuclei (%),[3],8%
same,Population Hoechst High Intensity Objects (%),[3],18%
same,Population Membrane Permeable-Phenotype (%),[3],11%
same,Population Mitochondria Different-Phenotype (%),[3],94%
same,Population Mitotic Cells (%),[3],27%
same,Population Normal (%),[3],81%
same,Population Pyknosed Nuclei (%),[3],77%
same,Population Tubulin-Different-Phenotype (%),[3],94%
same,Total Cell Count,[3],269
same,Population Apoptotic (%),[4],64%
same,Population Fragmented Nuclei (%),[4],7%
same,Population Healthy Nuclei (%),[4],6%
same,Population Hoechst High Intensity Objects (%),[4],6%
same,Population Membrane Permeable-Phenotype (%),[4],27%
same,Population Mitochondria Different-Phenotype (%),[4],54%
same,Population Mitotic Cells (%),[4],35%
same,Population Normal (%),[4],93%
same,Population Pyknosed Nuclei (%),[4],85%
same,Population Tubulin-Different-Phenotype (%),[4],72%
same,Total Cell Count,[4],172
same,Population Apoptotic (%),[5],47%
same,Population Fragmented Nuclei (%),[5],13%
same,Population Healthy Nuclei (%),[5],10%
same,Population Hoechst High Intensity Objects (%),[5],22%
same,Population Mitochondria Different-Phenotype (%),[5],78%
same,Population Mitotic Cells (%),[5],52%
same,Population Normal (%),[5],77%
same,Population Pyknosed Nuclei (%),[5],76%
same,Population Tubulin-Different-Phenotype (%),[5],86%
same,Total Cell Count,[5],293
same,Population Apoptotic (%),[6],53%
same,Population Fragmented Nuclei (%),[6],9%
same,Population Healthy Nuclei (%),[6],26%
same,Population Hoechst High Intensity Objects (%),[6],15%
same,Population Membrane Permeable-Phenotype (%),[6],13%
same,Population Mitochondria Different-Phenotype (%),[6],59%
same,Population Mitotic Cells (%),[6],46%
same,Population Normal (%),[6],84%
same,Population Pyknosed Nuclei (%),[6],64%
same,Population Tubulin-Different-Phenotype (%),[6],64%
same,Total Cell Count,[6],168
same,Population Apoptotic (%),[7],63%
same,Population Fragmented Nuclei (%),[7],18%
same,Population Healthy Nuclei (%),[7],8%
same,Population Hoechst High Intensity Objects (%),[7],17%
same,Population Membrane Permeable-Phenotype (%),[7],10%
same,Population Mitochondria Different-Phenotype (%),[7],100%
same,Population Mitotic Cells (%),[7],36%
same,Population Normal (%),[7],82%
same,Population Pyknosed Nuclei (%),[7],73%
same,Population Tubulin-Different-Phenotype (%),[7],90%
same,Total Cell Count,[7],291
same,Population Apoptotic (%),[8],65%
same,Population Fragmented Nuclei (%),[8],11%
same,Population Healthy Nuclei (%),[8],11%
same,Population Hoechst High Intensity Objects (%),[8],16%
same,Population Membrane Permeable-Phenotype (%),[8],23%
same,Population Mitochondria Different-Phenotype (%),[8],70%
same,Population Mitotic Cells (%),[8],34%
same,Population Normal (%),[8],83%
same,Population Pyknosed Nuclei (%),[8],76%
same,Population Tubulin-Different-Phenotype (%),[8],88%
same,Total Cell Count,[8],175
same,Population Apoptotic (%),[9],56%
same,Population Fragmented Nuclei (%),[9],23%
same,Population Healthy Nuclei (%),[9],4%
same,Population Hoechst High Intensity Objects (%),[9],22%
same,Population Membrane Permeable-Phenotype (%),[9],9%
same,Population Mitochondria Different-Phenotype (%),[9],72%
same,Population Mitotic Cells (%),[9],43%
same,Population Normal (%),[9],77%
same,Population Pyknosed Nuclei (%),[9],71%
same,Population Tubulin-Different-Phenotype (%),[9],63%
same,Total Cell Count,[9],297
same,Population Apoptotic (%),[10],50%
same,Population Fragmented Nuclei (%),[10],12%
same,Population Healthy Nuclei (%),[10],55%
same,Population Hoechst High Intensity Objects (%),[10],14%
same,Population Membrane Permeable-Phenotype (%),[10],7%
same,Population Mitochondria Different-Phenotype (%),[10],63%
same,Population Mitotic Cells (%),[10],50%
same,Population Normal (%),[10],85%
same,Population Pyknosed Nuclei (%),[10],31%
same,Population Tubulin-Different-Phenotype (%),[10],88%
same,Total Cell Count,[10],185
same,Population Apoptotic (%),[11],55%
same,Population Fragmented Nuclei (%),[11],29%
same,Population Healthy Nuclei (%),[11],7%
same,Population Hoechst High Intensity Objects (%),[11],17%
same,Population Membrane Permeable-Phenotype (%),[11],0%
same,Population Mitochondria Different-Phenotype (%),[11],94%
same,Population Mitotic Cells (%),[11],44%
same,Population Normal (%),[11],82%
same,Population Pyknosed Nuclei (%),[11],63%
same,Population Tubulin-Different-Phenotype (%),[11],84%
same,Total Cell Count,[11],307
same,Population Apoptotic (%),[12],78%
same,Population Fragmented Nuclei (%),[12],10%
same,Population Healthy Nuclei (%),[12],18%
same,Population Hoechst High Intensity Objects (%),[12],22%
same,Population Membrane Permeable-Phenotype (%),[12],8%
same,Population Mitochondria Different-Phenotype (%),[12],80%
same,Population Mitotic Cells (%),[12],21%
same,Population Normal (%),[12],77%
same,Population Pyknosed Nuclei (%),[12],71%
same,Population Tubulin-Different-Phenotype (%),[12],88%
same,Total Cell Count,[12],177
